PMC4883002 (Environmental science & technology, 2016)
Counter-ions that a name gives are not always drawn.

What was measured:
[1] = target: human serum albumin (HSA) Site I (Homo sapiens, UniProt P02768); assay: Displacement of the Site I-selective fluorescent probe DNSA from HSA; assay type: binding; settings: for Site I binding (DNSA displacement), result in words: 10 µM HSA, 20 µM DNSA, pH 7.4, 25°C, numeric EC50 values only in Figures 4-6; for fluorescence of the site I probe, DNSA: at higher concentrations of ligand
Procedure, shortened: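 Fatty acid- and globulin-free HSA in 0.1 M potassium phosphate, pH 7.4, with DNSA probe and increasing ligand concentrations (DMSO stocks; final DMSO <0.8% v/v; DMSO-only controls). Fluorescence read after 5 min at 25°C, ex 350/em 460 nm. Triplicates, each averaging six readings, as % of control.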

HSA [2] = settings: cited from earlier work
HSA [3] = settings: cited from earlier work; remark: listed apart in the source
human serum albumin = settings: HSA binding, previously published; cited from earlier work

Sequence of human serum albumin (HSA) Site I (P02768 25-609): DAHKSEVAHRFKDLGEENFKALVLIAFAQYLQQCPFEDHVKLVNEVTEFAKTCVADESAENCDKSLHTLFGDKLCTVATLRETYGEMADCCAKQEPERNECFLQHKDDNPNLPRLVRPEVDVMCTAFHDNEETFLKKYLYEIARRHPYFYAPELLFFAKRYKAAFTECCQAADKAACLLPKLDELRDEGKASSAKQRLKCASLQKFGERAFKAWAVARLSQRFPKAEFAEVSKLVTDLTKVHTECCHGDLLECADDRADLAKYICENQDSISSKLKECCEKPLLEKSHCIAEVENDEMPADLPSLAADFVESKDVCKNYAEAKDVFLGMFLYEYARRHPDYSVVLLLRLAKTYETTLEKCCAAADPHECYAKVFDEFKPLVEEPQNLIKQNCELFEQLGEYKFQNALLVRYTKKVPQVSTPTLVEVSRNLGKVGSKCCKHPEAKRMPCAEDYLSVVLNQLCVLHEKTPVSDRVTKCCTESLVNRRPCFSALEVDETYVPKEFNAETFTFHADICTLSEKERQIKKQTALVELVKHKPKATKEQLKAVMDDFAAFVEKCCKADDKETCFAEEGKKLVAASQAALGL

Compound | Site I binding (DNSA displacement), result in words [1] | binding to Site II (HSA [2]) | binding to Sudlow Site I (HSA [2]) | further results
Oc1ccc(-c2ccc(Cl)cc2)cc1 [4’-OH-PCB 3] | significant binding |  |  | 
Oc1ccc(-c2cc(Cl)ccc2Cl)cc1 [4’-OH-PCB 9] | no significant binding |  |  | 
O=S(=O)(O)Oc1ccc(-c2ccc(Cl)cc2)cc1 [4’-PCB 3 sulfate] | significant binding |  |  | 
O=S(=O)(O)Oc1ccc(-c2ccc(Cl)c(Cl)c2)cc1 [4’-PCB 12 sulfate] | no significant binding |  |  | 
O=S(=O)(O)Oc1ccc(-c2ccc(Cl)c(Cl)c2)c(Cl)c1 [4’-PCB 33 sulfate] |  |  |  | fluorescence of the site I probe, DNSA [1]: increased
O=S(=O)(O)Oc1ccc(-c2ccc(Cl)c(Cl)c2)cc1Cl [4’-PCB 35 sulfate] | lack of interaction |  |  | fluorescence of the site I probe, DNSA [1]: increased
Clc1ccc(-c2cc(Cl)c(Cl)cc2Cl)cc1Cl [PCB 118] |  | no binding | bound with high affinity | 
Clc1cc(Cl)c(-c2cc(Cl)c(Cl)cc2Cl)cc1Cl [PCB 153] |  | no binding | bound with high affinity | HSA binding site (HSA [3]): bound to a single site of HSA, Sudlow Site II
Clc1ccc(-c2cc(Cl)c(Cl)c(Cl)c2)cc1Cl [compound 126] |  | no binding | bound with high affinity | 
O=C(O)c1ccccc1Nc1cccc(C(F)(F)F)c1 [flufenamic acid] |  |  |  | Ka (human serum albumin): 156000 M⁻¹
